Shown are actives, neighbours in structure and some others; about 3.6% of the full set was active somewhere.
ATG4B inhibitor: ATG4B protease inhibitors, primary screen, biochemical, fluorescence, uHTS; 0.51% of 340,000 active; AID 504462, 2011; Cysteine protease ATG4B (Homo sapiens), Q9Y4P1; ATG4B cleavage of LC3-PLA2, NBD-HPC fluorescence, 1 h; inhibition, % at 8.33 µM; in the data active = inhibition above about 40%
Target sequence (Q9Y4P1 whole entry, looked up): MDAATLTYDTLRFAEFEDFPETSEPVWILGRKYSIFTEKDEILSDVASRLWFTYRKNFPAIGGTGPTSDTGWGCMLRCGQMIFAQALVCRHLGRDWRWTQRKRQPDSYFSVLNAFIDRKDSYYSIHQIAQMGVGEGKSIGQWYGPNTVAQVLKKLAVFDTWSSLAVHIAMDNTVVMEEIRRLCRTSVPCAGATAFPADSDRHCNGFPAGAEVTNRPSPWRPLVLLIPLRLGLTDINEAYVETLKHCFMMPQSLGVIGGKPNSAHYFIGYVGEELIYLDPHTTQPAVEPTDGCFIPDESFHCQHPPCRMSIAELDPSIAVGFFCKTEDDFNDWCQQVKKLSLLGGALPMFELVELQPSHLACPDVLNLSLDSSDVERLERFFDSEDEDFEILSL
SENP1 FRET inh: human SENP1 catalytic domain inhibitors, primary screen, biochemical, FRET, uHTS; Sentrin-specific protease 1 (Homo sapiens), Q9P0U3; recombinant SENP1 catalytic domain, CyPet-SUMO1-YPet FRET cleavage; inhibition, % at 10 µM; 0.21% of 360,000 active; AID 624204, 2012;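 active = inhibition at least 30% at 10 µM, raw YFP signal under a set limit, fluorescence ratio 0.5 to 1.5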;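 note: 0% = enzyme with DMSO and 100% = no enzyme wells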
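Material: hSENP1 catalytic domain, recombinant; medium: Tris pH 8 with BME, BSA, NP40 and catalase; compound: single concentration of 10 µM compound, 0.5% DMSO final; technique: FRET read of cyan and yellow fluorescence; timing: 50 min enzyme reaction, room temperature, light-protected; reagent: SFCypet-SUMO1-SFYpet substrate at 25 nM; control set: no-enzyme low, enzyme-DMSO high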
NadD inh: inhibitors of S. aureus NadD, primary screen, biochemical, colorimetric, uHTS; purified NadD enzyme, colorimetric absorbance read-out; inhibition, % at 20 µM; 0.78% of 360,000 active; AID 602399, 2012; in the data active = inhibition above about 26%
UCH37 DUB inh: inhibitors of human UCH37 deubiquitinase, primary screen, biochemical, Ub-AMC cleavage, fluorescence; AID 588478, 2011; purified proteasome/UCH37; inhibition, % (no concentration beside the values); Ubiquitin carboxyl-terminal hydrolase isozyme L5 (Homo sapiens), Q9Y5K5; 0.33% of 330,000 active;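 active = mean inhibition over replicate wells above about 20%, limit read from the data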;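 note: 0% = compound-free wells with enzyme and 100% = wells lacking proteasome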
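Test system – human UCH37 enzyme supplied as purified proteasome complex · Incubation – 30 min preincubation with enzyme, 25 min cleavage at room temperature · Detection – AMC fluorescence from Ub-AMC cleavage, excitation 355 nm, emission 460 nm · Benchmarks – no-proteasome wells (full inhibition) and compound-free wells (no inhibition)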
NR3A LBD binder: binders of NR3A ligand-binding domain, primary screen, biophysical, differential scanning fluorimetry, uHTS; Glutamate receptor ionotropic, NMDA 3A (GRIN3A) ligand-binding domain; NR3A LBD differential scanning fluorimetry, Tm shift; 0% = protein alone, 100% = glycine-bound protein; Tm shift relative to glycine control, % at 25 µM; 2.5% of 340,000 active; AID 1259313, 2017;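 active = melting temperature shift of at least 10% of the positive control shift, at one fixed dose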
Starred values were filed as active, the others as inactive; nt = no result given; ! = not confirmed by another sample.

SMILES | ATG4B inhibitor | SENP1 FRET inh | NadD inh | UCH37 DUB inh | NR3A LBD binder
Cc1ccc2nc(-c3ccc(NS(=O)(=O)c4ccccc4)cc3)sc2c1 | -1 | -79 | 2 | -80 | 28*
O=C(CN(c1ccc(Cl)c(C(F)(F)F)c1)S(=O)(=O)c1ccccc1)N1CCOCC1 | -3 | 1 | -1 | 4 | 14*
CN(C)c1ccc(/C=C(/NC(=O)c2ccccc2)C(=O)N/N=C/c2ccc([N+](=O)[O-])c(O)c2)cc1 | -1 | -12 | 41* | nt | -6
Cc1nc2ccc(Br)cn2c1C(=O)NN=Cc1ccccc1Cl | nt | nt | nt | 7 | nt
CCC(=NNC(=O)c1ccc(Br)o1)c1ccc(Cl)cc1 | nt | nt | nt | -3 | nt
N=C1/C(=C\c2ccc(OC(=O)c3ccco3)cc2)C(=O)N=C2SC(N3CCCCC3)=NN12 | 0 | -54 | 28 | 4 | -1
CCN(CC)S(=O)(=O)c1ccc(Cl)c(NC(=O)COc2ccc3c(C)cc(=O)oc3c2)c1 | 10 | 3 | 0 | -6 | 2
Clc1ccc(C=NNc2nc(Cl)nc3ccccc23)cc1 | nt | nt | nt | 3 | nt
N#C/C(=C\c1ccc(N2CCOCC2)c([N+](=O)[O-])c1)c1nc2ccccc2[nH]1 | -9 | -54 | 7 | 7 | 1
COc1cc(-c2nnc(SCC(=O)c3ccc(C)cc3)o2)cc(OC)c1OC | -4 | 2 | -6 | 1 | 11*
O=[N+]([O-])c1ccc(-c2nc(NCc3ccccc3)c3ccccc3n2)cc1 | 6 | 2 | 7 | 7 | 50*
CN(Cc1c(C(=O)N/N=C/c2cccc(Cl)c2)nnn1-c1nonc1N)c1ccccc1 | -10 | 2 | 16 | nt | 21*
COc1ccc2[nH]cc(CCNC(=O)Nc3ccccc3)c2c1 | -11 | -1 | -9 | -2 | 5
Cc1cc(C)n2nc(C(=O)NN=Cc3ccc(Cl)cc3)nc2n1 | nt | nt | nt | 2 | nt
Cc1cc(C)n(-c2ccc(C(=O)Nc3nc4ccccc4s3)cc2)n1 | -7 | 4 | 1 | -11 | 15*
COc1ccc(-c2[nH]c(-c3ccc(Cl)cc3)nc2SCC(=O)Nc2nccs2)cc1 | -4 | -7 | 5 | 1 | 11*
Cc1c([N+](=O)[O-])c(C(=O)Nc2ccc3c(c2)OCCO3)nn1C | 3 | 1 | -4 | 4 | 10*
O=C(OCC(=O)N1CCN(C(=O)c2ccco2)CC1)c1cc(-c2ccco2)nc2ccccc12 | 2 | 7 | 44* | -444 | -1
CCN(CC)c1ccc(/C=N/NS(=O)(=O)c2cccc([N+](=O)[O-])c2)cc1 | -18 | -22 | 3 | nt | -1
COCCn1c(SCC(=O)Nc2ccc3c(c2)OCCO3)nnc1-c1c[nH]c2ccccc12 | 4 | 2 | -2 | 2 | -2
O=C(Nc1ccc2c(c1)OCO2)c1cc(-c2cccc(O)c2)on1 | 5 | -12 | -5 | 1 | 3
N#CC(C(=S)Nc1ccccc1)c1nc2ccccc2[nH]1 (stereo not drawn) | -1 | -32 | 4 | 7 | 31*
COc1nccnc1NS(=O)(=O)c1ccc(N=Cc2c(C)[nH]n(-c3ccc(Cl)cc3)c2=O)cc1 | nt | nt | nt | 11 | nt
CC(=NNC(=O)COc1ccc(C#N)cc1)c1ccccc1OC(F)F | nt | nt | nt | 3 | nt
O=C(Nc1cc(Cl)ccc1C(=O)O)c1ccc(CN2C(=O)c3ccccc3C2=O)cc1 | 12 | 1 | -2 | nt | 13*
SMILES | ATG4B inhibitor | SENP1 FRET inh | NadD inh | UCH37 DUB inh | NR3A LBD binder
Cc1nc2ccccn2c1C(=O)NN=Cc1ccc(F)cc1 | nt | nt | nt | 6 | nt
Cc1csc(NC(=O)CSc2nc(=O)[nH]c3c2CCCC3)n1 | -6 | 2 | -6 | 2 | 0
O=C(NCc1cccnc1)Nc1ccc(Cl)cc1 | 5 | 1 | -5 | 0 | 1
Clc1ccc(Nc2ccc(-n3ccnc3)nn2)cc1Cl | -3 | -18 | 9 | 3 | 19*
O=c1[nH]nc(NN=Cc2ccccc2OC(F)F)c(=O)[nH]1 | nt | nt | nt | 11 | nt
Cc1nc(-c2ccc(NC(=O)c3ccco3)cc2)cs1 | -4 | 2 | -1 | 3 | 4
Cc1cc(C(=O)NN=C2CC(=O)CC(C)(C)C2)c(C)n1-c1ccccc1 | nt | nt | nt | 3 | nt
FC(F)Sc1ccc(NC(=S)NC(c2ccccc2)c2ccccc2)cc1 | -3 | 4 | -8 | 4 | 28*
CC(C)c1cc(C(=O)Nc2cccc(Cl)c2)no1 | 14 | 2 | -8 | 4 | -4
COc1cc(OC)cc(-c2sc3ccc(OC)cc3c2-c2ccc(OCCN3CCOCC3)cc2)c1 | -1 | 0 | -9 | -12 | 11*

From PubChem
